Article PMC5339005 (International Journal of Nanomedicine, 2017)
Structures can show the parent of a compound that is named as a salt. Values belong to the molecule of their own block, whether it stands above or below them. Square brackets hold non-standard residues; d marks the D form. Peptide text beside a SMILES is read from it. Sar = CNCC(=O)O

Key:
[1] = system: ARPE-19 cells; experiment: Flow cytometry uptake mechanism with endocytic inhibitors, ARPE-19; type: cell-based; settings: inhibitor pre-incubated 30 min, nanocomposites 4 h
Procedure, shortened: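 ARPE-19 cells were seeded at 10^5 cells/well in 12-well plates and grown 5 days, with one medium change. FITC-labeled nanocomposites (4 μg/mL FITC) were then added for 4 h at 37°C in serum-free medium. Cells were rinsed with cold PBS, trypsinized and read by flow cytometry at 495/525 nm. Untreated cells served as control; n=3.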

[2] = system: HCEpiC; experiment: Flow cytometry uptake mechanism with endocytic inhibitors, HCEpiC; type: cell-based, human; settings: inhibitor pre-incubated 30 min, nanocomposites 4 h
Procedure, shortened: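 HCEpiC were seeded at 10^5 cells/well in 12-well plates and grown 6 days, with medium refreshed every 2 days. FITC-labeled nanocomposites (2 μg/mL FITC) were then added for 4 h at 37°C. Cells were rinsed twice with cold DPBS, trypsinized, resuspended at 5×10^5–1×10^6 cells/mL and read by flow cytometry at 495/525 nm. Untreated cells served as control; n=3.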

[3] = system: HCEpiC and ARPE-19 cells; experiment: Gly-Sar cell viability by MTT assay; type: cell-based; settings: even at 10 mM; cells not stated at the place (Figure S6)
[4] = In vitro drug release, dynamic dialysis method; type: physicochemical; settings: PBS pH 7.4, within 2 h
Procedure, shortened: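 Free drug solution or drug-loaded nanosheet suspension (1 mL, 50 μg drug) was placed in a dialysis bag (MWCO 8–14 kDa) in PBS pH 7.4 at 35°C±0.5°C, shaken at 400 rpm. Samples of 0.5 mL were taken at 10–720 min, filtered through 0.22 μm and replaced with fresh PBS. Drug was quantified by HPLC.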

[5] = system: HCEpiC; experiment: Cellular uptake, inverted fluorescence microscope, HCEpiC; type: cell-based, human; settings: 2 μg/mL FITC, 37°C, 1, 2 and 4 h
Procedure, shortened: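 HCEpiC were grown in poly-L-lysine-coated flasks (2 μg/cm2) in serum-free corneal epithelial medium with growth supplement, under 5% CO2 at 37°C. They were seeded at 5×10^4 cells/well in 24-well plates and grown 6 days, with medium refreshed every 2 days. Cells were exposed for 1, 2 and 4 h at 37°C to FITC-labeled test nanocomposites, free FITC or polymer–FITC control solution, at 2 μg/mL FITC. They were washed three times with DPBS and imaged by inverted fluorescence microscopy.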

[6] = system: ARPE-19 cells; experiment: Cellular uptake, inverted fluorescence microscope, ARPE-19; type: cell-based; settings: ARPE-19, 4 μg/mL FITC, 37°C, 1, 2 and 4 h
Procedure, shortened: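 ARPE-19 cells were grown in DMEM/F-12 with 10% FBS under 5% CO2 at 37°C. They were seeded at 5×10^4 cells/well in 24-well plates and grown 2 days. Cells were exposed for 1, 2 and 4 h at 37°C to FITC-labeled test nanocomposites, free FITC or polymer–FITC control solution (3.8×10−4% or 0.008% w/v polymer), at 4 μg/mL FITC. They were washed three times with PBS and imaged by inverted fluorescence microscopy.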

SMILES: CN(C)CCCN1c2ccccc2Sc2ccc(Cl)cc21 [chlorpromazine, chlorpromazine hydrochloride]
Effect of inhibitor on cellular uptake of FITC-labeled nanocomposites vs control [1]: significantly decreased
Effect of inhibitor on cellular uptake of FITC-labeled nanocomposites vs control [2]: significantly decreased

SMILES: N=C(N)NC(=O)c1nc(Cl)c(N)nc1N [amiloride]
Effect of inhibitor on cellular uptake of FITC-labeled nanocomposites vs control [1]: no effect
Effect of inhibitor on cellular uptake of FITC-labeled nanocomposites vs control [2]: no effect

SMILES: O=c1c(-c2ccc(O)cc2)coc2cc(O)cc(O)c12 [genistein]
Effect of inhibitor on cellular uptake of FITC-labeled nanocomposites vs control [1]: no significant influence
Effect of inhibitor on cellular uptake of FITC-labeled nanocomposites vs control [2]: no significant influence

SMILES: CN(CC(=O)O)C(=O)CN [Gly-Sar] (H-Gly-[Sar]-OH)
Cytotoxicity (cell viability by MTT) [3]: no cytotoxicity

Cumulative release of PRN [4]: ~ 100%
SMILES: O=C([O-])c1cc(=O)c2c3nc4ccccc4oc-3cc(=O)c2[nH]1.[Na+] [PRN solution, Pirenoxine sodium]

SMILES: [N-]=[N+]=[N-].[Na+] [sodium azide]
Effect of inhibitor on cellular uptake of FITC-labeled nanocomposites vs control [1]: decreased
Effect of inhibitor on cellular uptake of FITC-labeled nanocomposites vs control [2]: decreased

SMILES: OC[C@H]1O[C@@](CO)(O[C@H]2O[C@H](CO)[C@@H](O)[C@H](O)[C@H]2O)[C@@H](O)[C@@H]1O [hypertonic sucrose, sucrose]
Effect of inhibitor on cellular uptake of FITC-labeled nanocomposites vs control [1]: significantly decreased
Effect of inhibitor on cellular uptake of FITC-labeled nanocomposites vs control [2]: significantly decreased

SMILES: O=C1OC2(c3ccc(O)cc3Oc3cc(O)ccc32)c2ccc(N=C=S)cc21 [free FITC, fluorescein isothiocyanate (FITC) isomer I]
Fluorescence of cells (cellular uptake) [5]: negligible fluorescence
Fluorescence of cells (cellular uptake) [6]: negligible fluorescence

SMILES: C[C@@H]1[C@H](O)[C@@H](C)/C=C/C=C/CC/C=C/C=C/C=C/C=C/C(O[C@H]2O[C@H](C)[C@@H](O)[C@H](N)[C@@H]2O)CC2O[C@](O)(CC(O)C(O)CCC(O)CC(O)CC(O)CC(=O)O[C@H]1C)CC(O)C2C(=O)O (stereo partly shown) [Nystatin, nystatin]
Effect of inhibitor on cellular uptake of FITC-labeled nanocomposites vs control [1]: no significant influence
Effect of inhibitor on cellular uptake of FITC-labeled nanocomposites vs control [2]: no significant influence
